Tests used:
Rattus norvegicus [1] = experiment: Ratio of distribution of radioactivity in rat brain prefrontal cortex and cerebellum 30 min after intravenous administration of iodine labeled compound; format: ADME, organism-based; details: in vivo, 0.5 h
Procedure, shortened: (§1)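 Male Sprague–Dawley rats (225–300 g) under ketamine anaesthesia were given [123I]ZIENT (10 μCi) in 0.2 mL 10% EtOH/0.9% NaCl into the tail vein, with a saline flush. Hypothalamus, prefrontal cortex, striatum, pons and cerebellum were dissected and gamma-counted. % injected dose/g came from decay-corrected counts against the diluted injected dose, and region/cerebellum ratios were taken from these. Mean ± SE, n=4–5.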

Rattus norvegicus [2] = experiment: Ratio of distribution of radioactivity in rat brain hypothalamus and cerebellum 30 min after intravenous administration of iodine labeled compound; format: ADME, organism-based; details: in vivo, 0.5 h; procedure, shortened: as §1
Rattus norvegicus [3] = experiment: Ratio of distribution of radioactivity in rat brain region striatum and cerebellum 60 min after intravenous administration of iodine labeled compound in absence of blocker in study 2; format: ADME, organism-based; details: in vivo, 1 h
Rattus norvegicus [4] = experiment: Distribution of radioactivity in rat brain 30 min after intravenous administration of iodine labeled compound; format: ADME, organism-based; details: in vivo, 0.5 h
Rattus norvegicus [5] = experiment: Distribution of radioactivity in rat brain striatum 30 min after intravenous administration of iodine labeled compound; format: ADME, organism-based; details: in vivo, 0.5 h; procedure, shortened: as §1
Rattus norvegicus [6] = experiment: Distribution of radioactivity in rat brain cerebellum 60 min after intravenous administration of iodine labeled compound; format: ADME, organism-based; details: in vivo, 1 h
Procedure, shortened: (§2)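 Male Sprague–Dawley rats (225–300 g) under ketamine received 10 µCi radioligand iv (tail vein) in 10% EtOH/saline. Hypothalamus, prefrontal cortex, striatum, pons and cerebellum were dissected, weighed and gamma-counted. % injected dose/g was taken from decay-corrected counts versus diluted dose. Mean ± SE and range, n=5 (5, 30 min) or 4 (60, 120 min).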

Rattus norvegicus [7] = experiment: Distribution of radioactivity in rat testis 60 min after intravenous administration of iodine labeled compound; format: ADME, organism-based; details: in vivo, 1 h
Procedure, shortened: (§3)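 Tail-vein injection of [123I]ZIENT (10 μCi in 0.2 mL 10% EtOH/0.9% NaCl, then 0.4 mL saline flush) into ketamine-anaesthetised male Sprague–Dawley rats (225–300 g). Animals were killed by cardiac excision at set times. Organs were excised, rinsed, blotted, weighed and gamma-counted. % dose/g was calculated against diluted aliquots of injectate. Mean ± SE, n=4–5.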

Rattus norvegicus [8] = experiment: Distribution of radioactivity in rat blood 30 min after intravenous administration of iodine labeled compound; format: ADME, organism-based; details: in vivo, 0.5 h
Procedure, shortened: (§4)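 Male Sprague–Dawley rats (225–300 g) under ketamine received 10 µCi radioligand in 0.2 mL 10% EtOH/0.9% NaCl via tail vein, then a saline flush. Killed by cardiac excision at set times. Organs were excised, weighed and gamma-counted. % dose/g was taken against diluted injectate. Mean ± SE and range, n=4 (5 min) or 5 (30–120 min).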

Rattus norvegicus [9] = experiment: Ratio of distribution of radioactivity in rat brain prefrontal cortex and cerebellum 120 min after intravenous administration of iodine labeled compound; format: ADME, organism-based; details: in vivo, 2 h; procedure, shortened: as §1
Rattus norvegicus [10] = experiment: Distribution of radioactivity in rat testis 5 min after intravenous administration of iodine labeled compound; format: ADME, organism-based; details: in vivo; procedure, shortened: as §3
Rattus norvegicus [11] = experiment: Distribution of radioactivity in rat liver 120 min after intravenous administration of iodine labeled compound; format: ADME, organism-based; details: in vivo, 2 h; procedure, shortened: as §3
Rattus norvegicus [12] = experiment: Ratio of distribution of radioactivity in rat brain region striatum and cerebellum 60 min after intravenous administration of iodine labeled compound in presence of reboxetine blocker in study 2; format: ADME, organism-based; details: in vivo, 1 h
Rattus norvegicus [13] = experiment: Distribution of radioactivity in rat brain 120 min after intravenous administration of iodine labeled compound; format: ADME, organism-based; details: in vivo, 2 h
Rattus norvegicus [14] = experiment: Distribution of radioactivity in rat spleen 30 min after intravenous administration of iodine labeled compound; format: ADME, organism-based; details: in vivo, 0.5 h; procedure, shortened: as §3
Rattus norvegicus [15] = experiment: Distribution of radioactivity in rat brain region striatum 60 min after intravenous administration of iodine labeled compound in absence of blocker in study 2; format: ADME, organism-based; details: in vivo, 1 h
Procedure, shortened: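 Male Sprague–Dawley rats (250–300 g), ketamine-anaesthetised, received [123I]ZIENT (10 μCi) in 0.2 mL 10% ethanol/0.9% NaCl via the tail vein. […] Rats were killed at 60 min with pentobarbital, brain regions dissected and gamma-counted. Values are % dose/g from decay-corrected, background-subtracted counts against the diluted injected dose.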

Rattus norvegicus [16] = experiment: Distribution of radioactivity in rat brain region pons 60 min after intravenous administration of iodine labeled compound in presence of fluvoxamine blocker in study 1; format: ADME, organism-based; details: in vivo, 1 h
Procedure, shortened: (§5)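 Male Sprague–Dawley rats (250–300 g), ketamine-anesthetized. Blocker (2 mg/kg) or none was given iv 15 min before tail-vein radioligand (10 µCi in 0.2 mL 10% EtOH/saline). Rats were killed at 60 min with im pentobarbital. Brain regions were dissected, weighed and gamma-counted. % dose/g was taken from decay-corrected, background-subtracted counts versus the injected dose.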

Rattus norvegicus [17] = experiment: Distribution of radioactivity in rat brain cerebellum 120 min after intravenous administration of iodine labeled compound; format: ADME, organism-based; details: in vivo, 2 h; procedure, shortened: as §2
Rattus norvegicus [18] = experiment: Distribution of radioactivity in rat brain region hypothalamus 60 min after intravenous administration of iodine labeled compound in presence of RTI-113 blocker in study 1; format: ADME, organism-based; details: in vivo, 1 h; procedure, shortened: as §5
Rattus norvegicus [19] = experiment: Distribution of radioactivity in rat brain striatum 5 min after intravenous administration of iodine labeled compound; format: ADME, organism-based; details: in vivo; procedure, shortened: as §1
Rattus norvegicus [20] = experiment: Distribution of radioactivity in rat liver 60 min after intravenous administration of iodine labeled compound; format: ADME, organism-based; details: in vivo, 1 h; procedure, shortened: as §3
Rattus norvegicus [21] = experiment: Distribution of radioactivity in rat brain pons 60 min after intravenous administration of iodine labeled compound; format: ADME, organism-based; details: in vivo, 1 h; procedure, shortened: as §2
[22] = target: Sodium-dependent dopamine transporter (Homo sapiens, UniProt Q01959); experiment: In vitro competitive binding versus [N-methyl-3H]WIN-35428 in murine kidney cells transfected with cDNA for human dopamine transporter (DAT); format: cell-based
Rattus norvegicus [23] = experiment: Ratio of distribution of radioactivity in rat brain prefrontal cortex and cerebellum 60 min after intravenous administration of iodine labeled compound; format: ADME, organism-based; details: in vivo, 1 h; procedure, shortened: as §1
Rattus norvegicus [24] = experiment: Distribution of radioactivity in rat thyroid 60 min after intravenous administration of iodine labeled compound; format: ADME, organism-based, Thyroid gland; details: in vivo, 1 h; procedure, shortened: as §3
Rattus norvegicus [25] = experiment: Distribution of radioactivity in rat brain region cerebellum 60 min after intravenous administration of iodine labeled compound in presence of reboxetine blocker in study 2; format: ADME, organism-based; details: in vivo, 1 h; procedure, shortened: as §5
Rattus norvegicus [26] = experiment: Distribution of radioactivity in rat brain region hypothalamus 60 min after intravenous administration of iodine labeled compound in absence of blocker in study 2; format: ADME, organism-based; details: in vivo, 1 h; procedure, shortened: as §5
Rattus norvegicus [27] = experiment: Distribution of radioactivity in rat brain cerebellum 30 min after intravenous administration of iodine labeled compound; format: ADME, organism-based; details: in vivo, 0.5 h; procedure, shortened: as §2
Rattus norvegicus [28] = experiment: Ratio of distribution of radioactivity in rat brain region hypothalamus and cerebellum 60 min after intravenous administration of iodine labeled compound in presence of RTI-113 blocker in study 1; format: ADME, organism-based; details: in vivo, 1 h
Rattus norvegicus [29] = experiment: Distribution of radioactivity in rat blood 60 min after intravenous administration of iodine labeled compound; format: ADME, organism-based; details: in vivo, 1 h; procedure, shortened: as §4
Rattus norvegicus [30] = experiment: Distribution of radioactivity in rat spleen 60 min after intravenous administration of iodine labeled compound; format: ADME, organism-based; details: in vivo, 1 h; procedure, shortened: as §3
Rattus norvegicus [31] = experiment: Distribution of radioactivity in rat testis 120 min after intravenous administration of iodine labeled compound; format: ADME, organism-based; details: in vivo, 2 h; procedure, shortened: as §3
Rattus norvegicus [32] = experiment: Ratio of distribution of radioactivity in rat brain region pons and cerebellum 60 min after intravenous administration of iodine labeled compound in presence of fluvoxamine blocker in study 1; format: ADME, organism-based; details: in vivo, 1 h
Rattus norvegicus [33] = experiment: Distribution of radioactivity in rat brain 60 min after intravenous administration of iodine labeled compound; format: ADME, organism-based; details: in vivo, 1 h
Rattus norvegicus [34] = experiment: Ratio of distribution of radioactivity in rat brain region striatum and cerebellum 60 min after intravenous administration of iodine labeled compound in presence of RTI-113 blocker in study 1; format: ADME, organism-based; details: in vivo, 1 h
Rattus norvegicus [35] = experiment: Ratio of distribution of radioactivity in rat brain region prefrontal cortex and cerebellum 60 min after intravenous administration of iodine labeled compound in absence of blocker in study 2; format: ADME, organism-based; details: in vivo, 1 h

Chain of Sodium-dependent dopamine transporter (Q01959 whole entry): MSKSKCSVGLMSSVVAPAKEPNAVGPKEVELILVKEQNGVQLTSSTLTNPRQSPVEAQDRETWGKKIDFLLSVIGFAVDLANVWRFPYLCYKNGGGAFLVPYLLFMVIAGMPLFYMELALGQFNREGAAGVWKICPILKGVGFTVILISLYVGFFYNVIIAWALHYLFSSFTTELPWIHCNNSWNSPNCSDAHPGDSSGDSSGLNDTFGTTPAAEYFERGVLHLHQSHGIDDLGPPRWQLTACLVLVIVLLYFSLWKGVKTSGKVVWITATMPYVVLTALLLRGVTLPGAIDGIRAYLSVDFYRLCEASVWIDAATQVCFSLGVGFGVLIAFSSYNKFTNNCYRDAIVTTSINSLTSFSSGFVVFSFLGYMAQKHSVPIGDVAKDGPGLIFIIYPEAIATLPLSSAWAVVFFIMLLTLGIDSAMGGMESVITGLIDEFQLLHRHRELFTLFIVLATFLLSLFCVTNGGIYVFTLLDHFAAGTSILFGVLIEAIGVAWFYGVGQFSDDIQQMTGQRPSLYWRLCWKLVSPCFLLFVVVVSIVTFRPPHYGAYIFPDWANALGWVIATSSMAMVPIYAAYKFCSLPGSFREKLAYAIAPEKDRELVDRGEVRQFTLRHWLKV

COC(=O)[C@@H]1C2CCC(C[C@@H]1c1ccc(/C=C\I)cc1)N2 (stereo not given in full)
Distribution (dose/g) (Rattus norvegicus [1]): 2.56% | Distribution (dose/g) (Rattus norvegicus [2]): 2.38% | Distribution (dose/g) (Rattus norvegicus [3]): 3.32% | Distribution (dose/g) (Rattus norvegicus [4]): 0.74% | Distribution (dose/g) (Rattus norvegicus [5]): 0.72% | Distribution (dose/g) (Rattus norvegicus [6]): 0.25% | Distribution (dose/g) (Rattus norvegicus [7]): 0.32% | Distribution (dose/g) (Rattus norvegicus [8]): 0.4% | Distribution (dose/g) (Rattus norvegicus [9]): 4.08% | Distribution (dose/g) (Rattus norvegicus [10]): 0.21% | Distribution (dose/g) (Rattus norvegicus [11]): 0.23% | Distribution (dose/g) (Rattus norvegicus [12]): 3.04% | Distribution (dose/g) (Rattus norvegicus [13]): 0.39% | Distribution (dose/g) (Rattus norvegicus [14]): 0.81% | Distribution (dose/g) (Rattus norvegicus [15]): 0.63% | Distribution (dose/g) (Rattus norvegicus [16]): 0.25% | Distribution (dose/g) (Rattus norvegicus [17]): 0.12% | Distribution (dose/g) (Rattus norvegicus [18]): 0.8% | Distribution (dose/g) (Rattus norvegicus [19]): 0.64% | Distribution (dose/g) (Rattus norvegicus [20]): 0.22% | Distribution (dose/g) (Rattus norvegicus [21]): 0.59% | Ki [22]: 3.47 nM | Distribution (dose/g) (Rattus norvegicus [23]): 3.28% | Distribution (dose/g) (Rattus norvegicus [24]): 0.8% | Distribution (dose/g) (Rattus norvegicus [25]): 0.23% | Distribution (dose/g) (Rattus norvegicus [26]): 0.75% | Distribution (dose/g) (Rattus norvegicus [27]): 0.32% | Distribution (dose/g) (Rattus norvegicus [28]): 3.2% | Distribution (dose/g) (Rattus norvegicus [29]): 0.37% | Distribution (dose/g) (Rattus norvegicus [30]): 0.61% | Distribution (dose/g) (Rattus norvegicus [31]): 0.31% | Distribution (dose/g) (Rattus norvegicus [32]): 1.47% | Distribution (dose/g) (Rattus norvegicus [33]): 0.62% | Distribution (dose/g) (Rattus norvegicus [34]): 2.56% | Distribution (dose/g) (Rattus norvegicus [35]): 3.89%
